Laboratory results taken from ChEMBL document CHEMBL1909503, “Protective effects of luteolin against apoptotic liver damage induced by D-galactosamine/lipopolysaccharide in mice” (2011).
Active and inactive are the calls of the source. The calls are words filed in the database; no cut-off is given here.

Key:
Mus musculus [1] = test: Hepatoprotective activity in GalN/LPS -stimulated ICR mouse assessed as reduction in number of apoptotic hepatocytes at 200 mg/kg, ip administered 1 hr prior to GalN/LPS by TUNEL assay; format: functional, organism-based; parameters: dose 200 mg/kg; conditions: Hepatocyte
Outline: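 Liver sections from male ICR mice pretreated ip 1 h before GalN (700 mg/kg)/LPS (10 μg/kg). Apoptotic hepatocytes detected with an in situ TUNEL kit; TUNEL-positive cells counted microscopically across 200 histological fields.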

Mus musculus [2] = test: Hepatoprotective activity in GalN/LPS -stimulated ICR mouse assessed as reduction in phosphorylated JNK p-54 expression level at 200 mg/kg, ip administered 1 hr prior to GalN/LPS challenge measured after 3 hrs of GalN/LPS injection by Western blotting; format: functional, organism-based; parameters: dose 200 mg/kg
Outline: (§1)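 Male ICR mice (25–30 g), fasted overnight, water ad libitum. Compound suspended in 10% Tween 80–saline, given ip 1 h before ip GalN (700 mg/kg) plus E. coli 026:B6 LPS (10 μg/kg) in PBS. Liver homogenized in lysis buffer; 10 μg protein per lane on 10% SDS-PAGE, semidry transfer to nitrocellulose, blocked in 5% skim milk/TBS. Overnight 4 °C primary antibody; β-actin reference. 8–10 mice per group.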

Mus musculus [3] = test: Hepatoprotective activity in GalN/LPS -stimulated ICR mouse assessed as decrease in caspase-3 activity at 200 mg/kg, ip administered 1 hr prior to GalN/LPS challenge measured after 8 hrs of GalN/LPS injection relative to control; format: functional; parameters: scale not given: the % may be the effect or the level left; conditions: route intraperitoneal
Outline: (§2)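 Liver taken 8 h after GalN (700 mg/kg)/LPS (10 μg/kg) ip, homogenized in 25 mM Tris, 5 mM MgCl2, 1 mM EGTA with protease inhibitors; 40000g supernatant, 10 mM DTT added. 30 μg protein preincubated 15 min at room temperature in HEPES/EDTA/NaCl/Triton/DTT buffer, then 200 μM peptide substrate (DEVD for caspase-3, IETD for caspase-8) at 37 °C; fluorescence (400/490 nm) read at 120 min; expressed as % of control.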

Mus musculus [4] = test: Hepatoprotective activity in GalN/LPS -stimulated ICR mouse assessed as decrease in Bax expression level at 200 mg/kg, ip administered 1 hr prior to GalN/LPS challenge measured after 3 hrs of GalN/LPS injection by Western blotting; format: functional, organism-based; parameters: dose 200 mg/kg; outline: as §1
Mus musculus [5] = test: Hepatoprotective activity in ip dosed ICR mouse assessed as reduction in GalN/LPS-induced mortality at 200 mg/kg, ip administered 1 hr prior to GalN/LPS challenge measured after 24 hrs of GalN/LPS injection; format: functional, organism-based; parameters: dose 200 mg/kg
Outline: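 15 male ICR mice per group received compound (25–200 mg/kg) in 10% Tween 80–saline ip 1 h before ip GalN 700 mg/kg plus E. coli 026:B6 LPS 10 μg/kg in PBS; survival monitored over 24 h after challenge.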

Mus musculus [6] = test: Hepatoprotective activity in GalN/LPS -stimulated ICR mouse assessed as decrease in Bid expression level at 200 mg/kg, ip administered 1 hr prior to GalN/LPS challenge measured after 3 hrs of GalN/LPS injection by Western blotting; format: functional, organism-based; parameters: dose 200 mg/kg; outline: as §1
Mus musculus [7] = test: Hepatoprotective activity in GalN/LPS -stimulated ICR mouse assessed as decrease in serum alanine amino transferase level at 200 mg/kg, ip administered 1 hr prior to GalN/LPS challenge measured after 8 hrs of GalN/LPS injection; format: functional; conditions: route intraperitoneal
Outline: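 Fasted male ICR mice given compound ip in 10% Tween 80–saline 1 h before ip GalN (700 mg/kg)/LPS (10 μg/kg) in PBS. Blood sampled 8 h after challenge; serum ALT measured with an automatic analyzer, reported in U/L. 8–10 mice per group.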

Mus musculus [8] = test: Hepatoprotective activity in GalN/LPS -stimulated ICR mouse assessed as suppression of cytochrome c level at 200 mg/kg, ip administered 1 hr prior to GalN/LPS challenge measured after 8 hrs of GalN/LPS injection by Western blotting; format: functional, organism-based; parameters: dose 200 mg/kg
Outline: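 Male ICR mice; compound in 10% Tween 80–saline ip 1 h before ip GalN 700 mg/kg/LPS 10 μg/kg; liver taken 8 h later. Cytosolic fraction prepared by NE-PER extraction. 50 μg cytosolic protein run on 12% SDS-PAGE, blotted to nitrocellulose, blocked with 5% nonfat milk/PBS, probed 1 h at room temperature with monoclonal anti-cytochrome c, β-actin as reference, HRP secondary. 8–10 mice per group.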

Mus musculus [9] = test: Hepatoprotective activity in GalN/LPS -stimulated ICR mouse assessed as decrease in serum TNFalpha level at 200 mg/kg, ip administered 1 hr prior to GalN/LPS challenge measured after 1 hr of GalN/LPS injection by ELISA; format: functional; conditions: route intraperitoneal
Outline: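 Male ICR mice dosed ip (10% Tween 80–saline) 1 h before ip GalN 700 mg/kg plus LPS 10 μg/kg. Serum TNF-α quantified 1 h after challenge by mouse ELISA kit following kit instructions. 8–10 mice per group.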

Mus musculus [10] = test: Hepatoprotective activity in GalN/LPS-stimulated ICR mouse assessed as decrease in ratio of phosphorylated Bim EL protein expression level at 200 mg/kg, ip administered 1 hr prior to GalN/LPS challenge measured after 3 hrs of GalN/LPS injection by Western blotting; format: functional, organism-based; parameters: dose 200 mg/kg; outline: as §1
Mus musculus [11] = test: Hepatoprotective activity in GalN/LPS -stimulated ICR mouse assessed as decrease in ratio of phosphorylated BimL protein expression level at 200 mg/kg, ip administered 1 hr prior to GalN/LPS challenge measured after 3 hrs of GalN/LPS injection by Western blotting; format: functional, organism-based; parameters: dose 200 mg/kg; outline: as §1
Mus musculus [12] = test: Hepatoprotective activity in GalN/LPS -stimulated ICR mouse assessed as decrease in caspase-8 activity at 200 mg/kg, ip administered 1 hr prior to GalN/LPS challenge measured after 8 hrs of GalN/LPS injection relative to control; format: functional; parameters: scale not given: the % may be the effect or the level left; conditions: route intraperitoneal; outline: as §2
Mus musculus [13] = test: Hepatoprotective activity in GalN/LPS -stimulated ICR mouse assessed as reduction in phosphorylated JNK p-46 expression level at 200 mg/kg, ip administered 1 hr prior to GalN/LPS challenge measured after 3 hrs of GalN/LPS injection by Western blotting; format: functional, organism-based; parameters: dose 200 mg/kg; outline: as §1
Mus musculus [14] = test: Hepatoprotective activity in GalN/LPS -stimulated ICR mouse assessed as suppression of TRADD expression level at 200 mg/kg, ip administered 1 hr prior to GalN/LPS challenge measured after 3 hrs of GalN/LPS injection by Western blotting; format: functional, organism-based; parameters: dose 200 mg/kg; outline: as §1
Mus musculus [15] = test: Hepatoprotective activity in ICR mouse assessed as reduction in GalN/LPS-induced mortality at 200 mg/kg, ip administered 1 hr prior to GalN/LPS challenge measured after 24 hrs of GalN/LPS injection; format: functional, organism-based; parameters: dose 200 mg/kg; scale not given: the % may be the effect or the level left
Outline: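 Male ICR mice (25–30 g), fasted overnight with water ad libitum. Pretreatment ip, suspended in 10% Tween 80–saline, 1 h before ip GalN (700 mg/kg) plus E. coli 026:B6 LPS (10 μg/kg) in PBS. Survival monitored for 24 h after GalN/LPS; 15 mice per group.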

Row | Compound | Activity (Mus musculus [1]) | inhibition (Mus musculus [2]) | Activity (Mus musculus [3]) [%] | inhibition (Mus musculus [4]) | Activity (Mus musculus [5]) | inhibition (Mus musculus [6]) | Activity (Mus musculus [7]) [U/L] | inhibition (Mus musculus [8]) | Activity (Mus musculus [9]) [pg/mL] | inhibition (Mus musculus [10]) | inhibition (Mus musculus [11]) | Activity (Mus musculus [12]) [%] | inhibition (Mus musculus [13]) | inhibition (Mus musculus [14]) | Activity (Mus musculus [15]) [%]
1 | O=c1cc(-c2ccc(O)c(O)c2)oc2cc(O)cc(O)c12 [LUTEOLIN] | Active | Active | 251.7 | Active | Dose-dependent effect | Active | 1059 | Active | 574.2 | Active | Active | 176.8 | Active | Active | 
2 | SILYMARIN |  |  |  |  |  |  |  |  |  |  |  |  |  |  | 13.3
